The source made the active and inactive calls. The rule behind the calls is not given here.
Assays:
[1] = Oral bioavailability in C57BL6 mouse at 10 mg/kg BID; assay type: ADME, organism-based; conditions: in vivo, in the assay text read “10 mg/kg” for “10 mg/kg BID”
Outline: (§1)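 Fasted male C57BL6 mice given 2 mg/kg IV and 10 mg/kg PO. Plasma drug levels measured by LC-MS/MS, mean of n = 3 animals, and PK parameters derived from these.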

[2] = Volume of distribution in fasted C57BL6 mouse at 2 mg/kg, iv and 10 mg/kg, po BID; assay type: ADME, organism-based; conditions: in vivo; outline: as §1
[3] = AUC in plasma of fasted C57BL6 mouse at 2 mg/kg, iv and 10 mg/kg, po BID; assay type: ADME, organism-based
Outline: (§2)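 Fasted male C57BL6 mice received 2 mg/kg IV and 10 mg/kg PO. For the reference compound, IV was given as a solution in 60% PEG-200 and PO as a suspension in 1% methocel. Plasma levels were measured by LC-MS/MS. Values are the mean of n = 3 animals.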

[4] = Half life in fasted C57BL6 mouse at 2 mg/kg, iv and 10 mg/kg, po BID; assay type: ADME, organism-based; conditions: in vivo; outline: as §2
[5] = Clearance in fasted C57BL6 mouse at 2 mg/kg, iv and 10 mg/kg, po BID; assay type: ADME, organism-based; conditions: in vivo; outline: as §2
[6] = Cmax in plasma of fasted C57BL6 mouse at 2 mg/kg, iv and 10 mg/kg, po BID; assay type: ADME, organism-based; outline: as §2
Stearoyl-CoA desaturase = molecular target: T1, Stearoyl-CoA desaturase (Homo sapiens, UniProt O00767); experiment: Inhibition of SCD-1 activity in organic anion transporting polypeptides-deficient human HepG2 cells assessed as reduction in [I-14C] stearoyl CoA desaturation by scintillation counting; assay type: cell-based
T1 sequence (O00767 whole entry): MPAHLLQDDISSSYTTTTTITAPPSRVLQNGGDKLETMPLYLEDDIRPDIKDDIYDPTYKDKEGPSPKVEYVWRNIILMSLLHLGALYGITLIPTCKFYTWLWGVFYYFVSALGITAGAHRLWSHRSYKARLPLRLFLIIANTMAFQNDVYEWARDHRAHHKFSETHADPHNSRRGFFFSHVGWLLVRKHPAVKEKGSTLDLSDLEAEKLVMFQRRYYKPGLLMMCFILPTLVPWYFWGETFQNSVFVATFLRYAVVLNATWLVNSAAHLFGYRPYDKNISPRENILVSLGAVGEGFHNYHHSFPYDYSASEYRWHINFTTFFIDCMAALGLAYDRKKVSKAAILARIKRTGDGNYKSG

Mus musculus [7] = experiment: Inhibition of SCD activity in liver of diet-induced obese C57BL6 mouse assessed as reduction in desaturation induces at 30 mg/kg, po BID; assay type: functional, organism-based; design: dose 30 mg/kg
Liver [8] = experiment: Ratio drug uptake in liver to harderian gland of C57BL6 mouse at 10 mg/kg, po measured 6 hrs post dose; assay type: ADME, organism-based; design: dose 10 mg/kg, route oral; conditions: in vivo
Outline: (§3)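 Single oral dose of 10 mg/kg in 0.5% methylcellulose to fed C57BL6 mice (n = 2). Animals sacrificed 6 h post dose. Plasma, liver, skin and Harderian gland collected. Tissues homogenized in MeCN/water with internal standard and drug quantified by LC-MS against a standard curve made in blank plasma. Concentration ratio calculated.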

Mus musculus [9] = experiment: Antidiabetic activity in diet-induced obese C57BL6 mouse assessed as reduction in body weight gain at 30 mg/kg, po BID; assay type: functional, organism-based; design: dose 30 mg/kg
HepG2 = experiment: Ratio IC50 for SCD-1 activity in organic anion transporting polypeptides-deficient human HepG2 cells to IC50 for SCD-1 activity in Sprague-Dawley rat Hepatocytes expressing organic anion transporting polypeptides; assay type: cell-based
Outline: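 Cellular SCD IC50s measured in human HepG2 cells (lacking active OATPs) and in rat hepatocytes (active OATPs). Hepatocytes preincubated with compound for 15 min at 37 °C, then given 14C-stearic acid (final 0.5 μCi/ml) for 1 h with shaking. Lipids hydrolysed in 2N NaOH at 75 °C, acidified and extracted. Radiolabelled oleic and stearic acid resolved by HPLC with flow scintillation detection. Mean of at least n = 3. HepG2 IC50 divided by hepatocyte IC50.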

Acyl-CoA desaturase 1 [10] = molecular target: T2, Acyl-CoA desaturase 1 (Rattus norvegicus, UniProt P07308); experiment: Inhibition of SCD-1 activity in Sprague-Dawley rat Hepatocytes expressing organic anion transporting polypeptides assessed as reduction in [I-14C] […] desaturation by scintillation counting; assay type: cell-based, Hepatocyte
T2 sequence (P07308 whole entry): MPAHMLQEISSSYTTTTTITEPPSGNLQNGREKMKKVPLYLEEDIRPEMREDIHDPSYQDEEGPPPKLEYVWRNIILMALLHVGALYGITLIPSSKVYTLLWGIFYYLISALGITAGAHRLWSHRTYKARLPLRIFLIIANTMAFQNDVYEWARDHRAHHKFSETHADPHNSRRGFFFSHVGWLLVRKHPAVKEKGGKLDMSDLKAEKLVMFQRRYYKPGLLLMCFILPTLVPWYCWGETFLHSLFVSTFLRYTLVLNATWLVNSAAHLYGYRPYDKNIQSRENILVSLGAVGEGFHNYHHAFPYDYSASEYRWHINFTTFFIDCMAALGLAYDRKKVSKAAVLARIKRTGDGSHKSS
Outline: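 Rat hepatocytes (4 × 10^6 cells/mL) were preincubated with compound for 15 min at 37 °C/5% CO2. 14C-stearic acid (final 0.5 μCi/mL) was then added for 1 h with shaking. Cells were washed, hydrolyzed in 2N NaOH at 75 °C for 1 h, acidified and extracted. Radiolabeled oleic and stearic acids were quantified by HPLC with flow scintillation detection. Mean of at least n = 3.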

Acyl-CoA desaturase 1 [11] = molecular target: T2, Acyl-CoA desaturase 1; experiment: Inhibition of SCD-1 activity in Sprague-Dawley rat microsome assessed as reduction in [I-14C] stearoyl CoA desaturation by scintillation counting; assay type: microsomes
Mus musculus [12] = experiment: Antidiabetic activity in po dosed diet-induced obese fasted C57BL6 mouse assessed as increase in glucose clearance administered 1 hr before glucose challenge measured 12 hrs thereafter by OGTT; assay type: functional; conditions: in the assay text read “2 hrs” for “12 hrs”
Outline: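 Male C57/Bl6 mice were kept on a high fat diet for at least 14 weeks from 6 weeks of age, then fasted 16 h. Compound was given orally 1 h before a 2 g/kg oral glucose load.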

[13] = Cmax in plasma of fasted C57BL6 mouse at 2 mg/kg, iv and 10 mg/kg, po by LC-MS-MS analysis; assay type: ADME, organism-based; outline: as §2
[14] = Clearance in fasted C57BL6 mouse at 2 mg/kg, iv and 10 mg/kg, po by LC-MS-MS analysis; assay type: ADME, organism-based; conditions: in vivo; outline: as §2
[15] = AUC in plasma of fasted C57BL6 mouse at 2 mg/kg, iv and 10 mg/kg, po by LC-MS-MS analysis; assay type: ADME, organism-based; outline: as §2
Mus musculus [16] = experiment: Inhibition of SCD activity in skin of diet-induced obese C57BL6 mouse assessed as reduction in desaturation induces at 5 mg/kg, po QD; assay type: functional
Mus musculus [17] = experiment: Inhibition of SCD activity in liver of diet-induced obese C57BL6 mouse assessed as reduction in desaturation induces at 5 mg/kg, po QD; assay type: functional
[18] = Ratio drug uptake in liver to plasma of C57BL6 mouse at 10 mg/kg, po measured 6 hrs post dose; assay type: ADME, organism-based; design: dose 10 mg/kg, route oral; conditions: liver and plasma; outline: as §3
Mus musculus [19] = experiment: Antidiabetic activity in po dosed diet-induced obese C57BL6 mouse assessed as reduction in body weight gain; assay type: functional, organism-based
Outline: (§4)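 Male C57/Bl6 mice were fed a high fat diet for at least 18 weeks from 6 weeks of age, then given vehicle (1% methocel, bid) for 7 days and randomized by body weight. Oral dosing (qd or bid) ran for 28 days, with n = 8–10/group. Body weight, food intake and skin/eye scores were recorded twice weekly.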

Mus musculus [20] = experiment: Toxicity in diet-induced obese C57BL6 mouse assessed as adverse effect in eye at 1 to 5 mg/kg, po QD; assay type: organism-based; design: dose 1-5 mg/kg, route oral; conditions: in vivo
[21] = Volume of distribution in fasted C57BL6 mouse at 2 mg/kg, iv and 10 mg/kg, po by LC-MS-MS analysis; assay type: ADME, organism-based; conditions: in vivo; outline: as §1
Mus musculus [22] = experiment: Toxicity in diet-induced obese C57BL6 mouse assessed as adverse effect in skin at 1 to 5 mg/kg, po QD; assay type: organism-based; design: dose 1-5 mg/kg, route oral; conditions: in vivo
Mus musculus [23] = experiment: Antidiabetic activity in diet-induced obese C57BL6 mouse assessed as reduction in body weight gain at 5 mg/kg, po QD; assay type: functional; design: scale not given: the % may be the effect or the level left; outline: as §4
Zone of skin = experiment: Drug level in skin of diet-induced obese C57BL6 mouse at 5 mg/kg, po QD; assay type: ADME, organism-based; design: dose 5 mg/kg, route oral; conditions: in vivo, read-out: Drug uptake
Outline: (§5)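 eDIO mice were dosed orally for 4 weeks, either 20 mg/kg bid or 5 mg/kg qd. Liver, Harderian gland and skin were taken at trough at study termination, and compound concentration was measured by LC-MS.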

[24] = Drug level in harderian gland of diet-induced obese C57BL6 mouse at 5 mg/kg, po QD; assay type: ADME, organism-based; design: dose 5 mg/kg, route oral; conditions: in vivo, read-out: Drug uptake; outline: as §5
Mus musculus [25] = experiment: Antidiabetic activity in diet-induced obese C57BL6 mouse assessed as reduction in glucose AUC at 1 to 15 mg/kg, po administered 1 hr before oral glucose administration measured 2 hrs thereafter; assay type: functional; conditions: dose mg/kg 1-15
Liver [26] = experiment: Drug level in liver of diet-induced obese C57BL6 mouse at 5 mg/kg, po QD; assay type: ADME, organism-based; design: dose 5 mg/kg, route oral; conditions: in vivo, read-out: Drug uptake; outline: as §5
Mus musculus [27] = experiment: Antidiabetic activity in diet-induced obese C57BL6 mouse assessed as reduction in glucose AUC at 1 to 3 mg/kg, po administered 1 hr before oral glucose administration measured 2 hrs thereafter; assay type: functional; conditions: dose mg/kg 1-3
Mus musculus [28] = experiment: Inhibition of SCD activity in harderian gland of diet-induced obese C57BL6 mouse assessed as reduction in desaturation induces at 5 mg/kg, po QD; assay type: functional
Mus musculus [29] = experiment: Antidiabetic activity in diet-induced obese C57BL6 mouse assessed as reduction in glucose AUC at 1 to 10 mg/kg, po administered 1 hr before oral glucose administration measured 2 hrs thereafter; assay type: functional; conditions: dose mg/kg 1-10
Mus musculus [30] = experiment: Toxicity in diet-induced obese C57BL6 mouse assessed as reduction in food intake at 1 to 5 mg/kg, po QD; assay type: organism-based; design: dose 1-5 mg/kg, route oral; conditions: in vivo
Outline: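 Obese male C57/Bl6 mice after at least 18 weeks of high fat diet and a 7-day vehicle run-in, randomized by body weight. Dosed orally at 1 or 5 mg/kg qd for 28 days (n = 8–10/group). Food consumption monitored twice weekly.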

Mus musculus [31] = experiment: Antidiabetic activity in diet-induced obese C57BL6 mouse assessed as reduction in body weight gain at 1 mg/kg, po QD; assay type: functional; design: scale not given: the % may be the effect or the level left; outline: as §4

Structure (SMILES): O=C([O-])Cn1nnc(-c2cc(N3CCC(Oc4cc(F)ccc4Br)CC3)no2)n1.[Na+]
- bioavailability [1]: 12%
- Vd [2]: 1 L/kg
- AUC [3]: 1 µM·h
- half-life [4]: 42 min
- clearance [5]: 41 mL/min/kg
- Cmax [6]: 0.4 µM

Structure (SMILES): O=C(O)Cn1nnc(-c2nnc(N3CCC(Oc4cc(F)ccc4Br)CC3)s2)n1
- IC50 (Stearoyl-CoA desaturase): 904 nM
- inhibition (Mus musculus [7]): Active
- Ratio (Liver [8]): 40
- Activity (Mus musculus [9]): inactive
- Ratio IC50 (HepG2): 5
- IC50 (Acyl-CoA desaturase 1 [10]): 189 nM
- IC50 (Acyl-CoA desaturase 1 [11]): 7 nM

Structure (SMILES): Cc1nnc(-c2ccc(N3CCC(Oc4ccccc4C(F)(F)F)CC3)nn2)s1
- Activity (Mus musculus [12]): Dose-dependent effect
- ED50 (Mus musculus [12]): 3 mg/kg
- Cmax [13]: 1.3 µM
- clearance [14]: 15 mL/min/kg
- IC50 (Stearoyl-CoA desaturase): 21 nM
- AUC [15]: 19 µM·h
- inhibition in vivo at 5 mg/kg (Mus musculus [16]): 25%
- inhibition (Mus musculus [7]): Active
- inhibition in vivo at 5 mg/kg (Mus musculus [17]): 56%
- Kp at 6 h [18]: 14
- Ratio (Liver [8]): 1.5
- Activity (Mus musculus [19]): Dose-dependent effect
- Activity (Mus musculus [20]): Toxic
- Vd [21]: 7 L/kg
- Activity (Mus musculus [22]): Toxic
- Activity (Mus musculus [23]): 20%
- Ratio IC50 (HepG2): 0.14
- concentration (Zone of skin): 4 µM
- concentration [24]: 5 µM
- inhibition (INH) (Mus musculus [25]): 75%
- concentration (Liver [26]): 10 µM
- IC50 (Acyl-CoA desaturase 1 [10]): 157 nM
- inhibition (INH) (Mus musculus [27]): 55%
- inhibition in vivo at 5 mg/kg (Mus musculus [28]): 92%
- inhibition (INH) (Mus musculus [29]): 62%
- IC50 (Acyl-CoA desaturase 1 [11]): 2 nM
- Activity (Mus musculus [30]): Non-toxic
- Activity (Mus musculus [31]): 10%

Source: ChEMBL document CHEMBL2150952 (J Med Chem, 2011)
